Bioassay records: PubChem, several laboratories
HKDC1 inh: HKDC1 hexokinase inhibitors, primary screen, biochemical, fluorescence, uHTS; Q2TB90; inhibition, % at 20 µM; 340,000 compounds, 0.16% hits; recombinant HKDC1, G6PDH/diaphorase resazurin coupled fluorescence;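 active = inhibition above about 35% when tested at 20 µM, limit read from the data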
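Test system: HK5 enzyme. Quantity: 5 µg/mL HK5 final. Reagent: glucose and ATP substrates. Schedule: 90 min reaction incubation at room temperature, dark. Technique: resazurin-to-resorufin fluorescence via G6PDH and diaphorase coupling, 525/613 nm. Control set: DMSO wells with and without enzyme mix.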
PfM18AAP inh: PfM18AAP inhibitors, malaria aminopeptidase, primary screen, biochemical, QFRET, recombinant enzyme; M18 aspartyl aminopeptidase (Plasmodium falciparum 3D7); H-Glu-NHMec fluorogenic cleavage; inhibition, % at 7.35 µM; 290,000 compounds, 1.2% hits; AID 1822, 2009;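 active = inhibition above the campaign mean inhibition over all tested compounds plus 3 SD, cut at about 28% in these data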
PfG6PD inh: PfG6PD enzyme inhibitors, primary screen, biochemical, fluorescence intensity, uHTS; inhibition, % at 20 µM; 350,000 compounds, 0.78% hits; PfGluPho enzyme, NADPH resazurin-diaphorase fluorescence; glucose-6-phosphate dehydrogenase-6-phosphogluconolactonase (Plasmodium falciparum 3D7);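 active = inhibition reaching at least a set limit at 20 µM in the primary screen, cut at about 59% in these data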
Neddyl block: inhibitors of cullin neddylation, primary screen, biochemical, TR-FRET, uHTS, NAE and Ubc12; AID 651699, 2012; 360,000 compounds, 0.58% hits; NEDD8-conjugating enzyme Ubc12 (Homo sapiens) + NEDD8-activating enzyme E1 regulatory …; inhibition, % at 25 µM; in the data active = inhibition above about 36%
Target sequence (P61081 whole entry, looked up): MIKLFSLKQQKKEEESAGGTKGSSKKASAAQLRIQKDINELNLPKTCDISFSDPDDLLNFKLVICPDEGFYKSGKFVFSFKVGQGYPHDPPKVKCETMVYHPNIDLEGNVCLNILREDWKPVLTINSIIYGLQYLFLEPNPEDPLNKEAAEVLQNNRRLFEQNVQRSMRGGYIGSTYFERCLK
Target sequence (Q13564 whole entry, looked up): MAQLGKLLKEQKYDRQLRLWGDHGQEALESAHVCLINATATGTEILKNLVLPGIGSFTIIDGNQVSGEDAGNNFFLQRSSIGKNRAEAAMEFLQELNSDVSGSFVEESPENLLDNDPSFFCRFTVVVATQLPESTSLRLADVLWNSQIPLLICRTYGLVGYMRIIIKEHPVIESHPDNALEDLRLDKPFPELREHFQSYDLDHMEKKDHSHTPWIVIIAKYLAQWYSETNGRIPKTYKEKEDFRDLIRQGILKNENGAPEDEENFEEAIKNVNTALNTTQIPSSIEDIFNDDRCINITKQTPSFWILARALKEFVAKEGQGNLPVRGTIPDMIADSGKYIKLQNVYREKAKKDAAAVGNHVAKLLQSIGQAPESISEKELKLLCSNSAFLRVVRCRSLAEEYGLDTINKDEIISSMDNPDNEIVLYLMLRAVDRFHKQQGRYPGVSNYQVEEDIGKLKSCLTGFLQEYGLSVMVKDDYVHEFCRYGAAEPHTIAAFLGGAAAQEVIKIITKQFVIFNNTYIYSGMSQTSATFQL
Neddyl inh conf: blockade of NEDD8 conjugation to cullin – biochemical, TR-FRET, single concentration, confirmation | 1,800 compounds, 13% hits | TR-FRET cullin neddylation biochemical assay | calls only at 25 µM | shares compounds with Neddyl block; in the data active = inhibition above about 40%;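 also: neddylation substrate is the cullin 1 ring ligase complex with SKP2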
Each line names hits and unclear results; the compound was inactive in the other large screens (follow-up assays come after a bar, where shown). An excerpt weighted towards active compounds, which were near 2.2% of everything screened.

CC(C)(C)c1ccc(C(O)c2ncc(-c3ccccc3F)[nH]2)cc1 (stereo not given)	none (no result: HKDC1 inh, PfM18AAP inh, PfG6PD inh)
CC(=O)N1CCOc2ccc(S(=O)(=O)NC[C@H]3O[C@@H](n4cnc5c(N)ncnc54)[C@H](O)[C@@H]3O)cc21	none (no result: PfM18AAP inh)
Cc1ccccc1-c1cc2nc(C)c(Cl)c(=O)n2[nH]1	Neddyl block 50 (no result: PfM18AAP inh) | Neddyl inh conf inactive
S=c1[nH]nc(-c2cc(-c3ccccc3)n[nH]2)n1/N=C/c1ccc(Cl)cc1	none
CCCn1c2ccccc2c2cnn(CC(=O)NC3CCCCC3)c(=O)c21	none
COc1ccc(C(=O)NC2CC3CCCC(C2)N3Cc2ccccc2)c(OC)c1 (stereo not given)	Neddyl block 42 | Neddyl inh conf inactive
CNC(=O)NC(=O)CSc1ccc(S(=O)(=O)N(C)C2CCCCC2)cn1	none (no result: PfM18AAP inh)
Cc1ccc(CC#N)c(-c2c(CC#N)ccc(C)c2C)c1C	none (no result: HKDC1 inh, PfM18AAP inh)
COc1ccc(-c2cnc3ccccc3n2)cc1NC(=O)CNC(=O)c1ccccc1	Neddyl block 39 | Neddyl inh conf inactive
CCOc1cccc(-c2c(C(=O)N/N=C(\C)c3cccnc3)nnn2-c2nonc2N)c1	none
NC(=O)c1cccc(N=Cc2cc(Cl)cc(Cl)c2O)c1	Neddyl block 38 | Neddyl inh conf inactive
COc1ccccc1Nc1cc(C)nc2c(C)ccc([N+](=O)[O-])c12	Neddyl block 45 | Neddyl inh conf inactive
CCSc1nnc(-c2ccc(S(=O)(=O)N3CCOCC3)cc2)n1C	Neddyl block 39 | Neddyl inh conf inactive
C=CCn1c(SCC#N)nnc1-c1ccc2ncccc2c1	none
CCCCNC(=O)CN(Cc1ccco1)S(=O)(=O)c1ccc(C(C)=O)cc1	none (no result: PfM18AAP inh)
O=c1oc2c(O)c(O)cc3c(=O)oc4c(O)c(O)cc1c4c23	HKDC1 inh 54.0, PfM18AAP inh 29.5
COc1ccc(NC(=O)C(c2ccncc2)n2c(=O)c(-c3ccccc3)nc3ccccc32)cc1 (stereo not given)	Neddyl block 51 (no result: HKDC1 inh, PfM18AAP inh, PfG6PD inh) | Neddyl inh conf inactive
COc1ccc(-c2cnc3c(NC(C)=O)cc(-c4cc(F)ccc4OC)cn23)cc1OC	Neddyl block 44 (no result: HKDC1 inh, PfM18AAP inh, PfG6PD inh) | Neddyl inh conf inactive
Cc1cccc(C)c1NC(=O)C(c1ccccc1OC(F)(F)F)N1CCN(c2ccc(F)cc2)CC1 (stereo not given)	none (no result: HKDC1 inh, PfM18AAP inh, PfG6PD inh)
CCOc1cc(C(C(=O)NCC2CCCO2)N(C(=O)Cn2nnc3ccccc32)c2ccccc2C(C)=O)ccc1O (stereo not given)	none
O=C(NCCNC(=O)c1ccc(Cl)cc1Cl)c1cnccn1	none
CCOc1ccc(NC(=O)CSc2nnc(NC(=O)C3CC3)s2)cc1	none
COc1cc2c(cc1OC)-c1cc(NC3CCCC3)nc(=O)n1CC2	Neddyl block 41 | Neddyl inh conf inactive
CCN(CC)c1ncnc2c1ncn2[C@H]1CN(Cc2ccccc2)C[C@@H](CO)O1	none (no result: HKDC1 inh, PfM18AAP inh, PfG6PD inh)
CCN(CC)CCCNc1nc(C)cc(COC)c1C#N	Neddyl block 43 | Neddyl inh conf inactive
CCOc1ccc(-c2ccc3nnc(SCC(=O)NCC4CCCO4)n3n2)cc1 (stereo not given)	Neddyl block 54 (not shown: PfM18AAP inh)
O=C(Sc1cccc2cccnc12)c1ccc(F)cc1	none (no result: HKDC1 inh, PfG6PD inh, Neddyl block)
COc1ccc(-c2nn(-c3ccccc3)cc2CO)cc1OC	Neddyl block 39 | Neddyl inh conf inactive
CC(Oc1ccc(Cl)cc1Cl)C(=O)OCC(=O)c1c(N)n(C)c(=O)n(C)c1=O (stereo not given)	none (no result: PfM18AAP inh)
Cc1cc(C)c(C)c(S(=O)(=O)N2CCC(C(=O)Nc3ccncc3)CC2)c1C	none
COc1ccc(CCNC(=O)CCCn2c(=S)[nH]c3cc4c(cc3c2=O)OCO4)cc1OC	none (no result: HKDC1 inh, PfM18AAP inh)
COc1ccc(-c2cc3ccc(OCc4nn[nH]n4)cc3oc2=O)cc1OC	Neddyl block 58 | Neddyl inh conf active
Cc1cnc(NC(=O)c2ccc(-c3nc4ccccc4s3)o2)s1	Neddyl block 41 | Neddyl inh conf inactive
Cc1nn(-c2ccccc2)c2c1P(=O)(O)/C(=C1\N(C)c3ccccc3C1(C)C)C=N2	Neddyl block 45 | Neddyl inh conf inactive
Cc1cc2nc3c(=O)n(CCc4ccccc4)c(=O)[nH]c3nc2cc1N	PfM18AAP inh 34.0
COc1cccc(/C=C/C(=O)NCc2cn3cc(Cl)ccc3n2)c1OC	Neddyl block 50 | Neddyl inh conf inactive
